# Assay results as given in ChEMBL document CHEMBL1123547, “Structure-activity relationship of novel oligopeptide antiviral and antitumor agents related to netropsin and distamycin” (1986).
# How the values were obtained:
# Format in all cases: functional
# FM3A = assay: Evaluation for its inhibitory effect on proliferation of murine mammary carcinoma (FM3A) cells; settings: Mus musculus, read-out: ID50 (the source's name)
# L1210 = assay: Evaluation for its inhibitory effect on proliferation of murine leukemia L1210 cells; settings: Mus musculus, read-out: ID50 (the source's name)
# Oryctolagus cuniculus = species on record: Oryctolagus cuniculus; assay: Evaluation for antiviral activity in primary rabbit kidney cell culture; settings: read-out: Min cytotoxic concentration
# [1] = tested on: Vesicular stomatitis virus; assay: Evaluation for antiviral activity against vesion stomatitis virus in primary rabbit kidney cell culture
# Summary of the method: (§1)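 Primary rabbit kidney cell cultures infected with virus; the endpoint is the compound concentration that reduces virus-induced cytopathogenicity by 50%.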
# Homo sapiens [2] = species on record: Homo sapiens; assay: Evaluation for its inhibitory effect on proliferation of human lymphoblast namalva cells; settings: read-out: ID50 (the source's name)
# Homo sapiens [3] = species on record: Homo sapiens; assay: Evaluation for its inhibitory effect on proliferation of human lymphoblast Raji cells; settings: read-out: ID50 (the source's name)
# Vaccinia virus = assay: Evaluation for antiviral activity against vaccinia virus in primary rabbit kidney cell culture; settings: Orthopoxvirus vaccinia; summary of the method: as §1
# Human alphaherpesvirus 1 = assay: Evaluation for antiviral activity against herpes simplex virus type 1 (strain KOS) in primary rabbit kidney cell culture; summary of the method: as §1
# Human alphaherpesvirus 2 = assay: Evaluation for antiviral activity against herpes simplex virus type 2 (strain G) in primary rabbit kidney cell culture; summary of the method: as §1
SMILES,IC50 (FM3A) [µg/mL],IC50 (L1210) [µg/mL],MCC (Oryctolagus cuniculus) [µg/mL],MIC [1] [µg/mL],IC50 (Homo sapiens [2]) [µg/mL],IC50 (Homo sapiens [3]) [µg/mL],MIC (Vaccinia virus) [µg/mL],MIC (Human alphaherpesvirus 1) [µg/mL],MIC (Human alphaherpesvirus 2) [µg/mL]
Cn1cc(NC(=O)c2nc(NC(=O)CNC(=N)N)cn2C)nc1C(=O)NCCC(=N)N.O=S(=O)(O)O,> 500,238,> 400,> 400,261,316,300,> 400,> 400
Cn1cc(NC(=O)CNC(=N)N)cc1C(=O)Nc1cn(C)c(C(=O)NCCC(=N)N)n1.O=S(=O)(O)O,> 100,> 100,200,≥ 200,> 100,> 100,40,≥ 200,≥ 200
Cl.Cn1cc(NC(=O)c2cc(N)cn2C)cc1C(=O)NCCC(=N)N,327,276,400,≥ 400,36,43,20,150,150
Nc1ccnc2c1ncn2[C@@H]1C[C@H](CO)[C@@H](O)[C@H]1O,–,–,> 400,–,–,–,0.3,200,≥ 400
Cl.Cl.Cn1cc(NC(=O)c2cc(NC(=O)c3cc(NC=O)cn3C)cn2C)cc1C(=O)NCCC(=N)N,31,27,200,≥ 200,22,24,0.2,70,70
Cn1cc(NC(=O)c2cc(NC(=O)C[N+](C)(C)C)cn2C)cc1C(=O)NCCC(=N)N.[Cl-],> 1000,543,≥ 400,> 400,–,504,20,> 200,> 200
CC[N+](CC)(CC)CC(=O)Nc1cc(C(=O)Nc2cc(C(=O)NCCC(=N)N)n(C)c2)n(C)c1.[Cl-],334,222,> 400,> 400,180,252,300,300,300
Cl.Cn1cc(NC(=O)c2nc(NC(=O)c3nc(NC(=O)CNC(=N)N)cn3C)cn2C)nc1C(=O)NCCC(=N)N,46,42,100,≥ 100,100,52,≥ 100,≥ 100,≥ 100
Cl.Cn1cc(NC(=O)c2nc(NC(=O)CNC(=N)N)cn2C)cc1C(=O)NCCC(=N)N,> 100,> 100,> 400,> 400,> 100,> 100,40,> 400,> 400
Nc1ncnc2c1ncn2C[C@H](O)CO [(S)-DHPA],–,–,> 400,20,–,–,70,> 400,> 400
Cl.Cn1cc(NC(=O)c2cc(NC(=O)c3cc(N)cn3C)cn2C)cc1C(=O)NCCC(=N)N [DEFORMYLDISTAMYCIN],454,174,100,≥ 100,29,32,7,≥ 100,≥ 100
Cl.Cn1cc(NC(=O)c2cc(NC(=O)CNC(=N)N)cn2C)cc1C(=O)NCCC(=N)N [NETROPSIN CHLORIDE],321,245,40,≥ 40,103,139,2,≥ 40,≥ 40
NC(=O)c1ncn([C@@H]2O[C@H](CO)[C@@H](O)[C@H]2O)n1 [RIBAVIRIN],–,–,> 400,200,–,–,30,> 400,> 400
Nc1ncnc2c1ccn2[C@@H]1O[C@H](CO)[C@@H](O)[C@H]1O [TUBERCIDIN],–,–,0.4,–,–,–,0.07,≥ 0.4,≥ 0.4
